Reference: article PMC5903019 (International Journal of Pharmaceutical Investigation, 2017)
Converted amounts (≈) assume the structure as drawn. Where two headings read alike, the source gives them in different places.

Experiments:
[1] = cited from earlier work
[2] = cited from earlier work; remark: listed apart in the source
tubulin polymerization = details: cited from earlier work
[3] = Solubility screening of EAPB0503 in oils; assay type: physicochemical
Summary of the method: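 5 mg of test compound was added to 1 g of pharmaceutical-grade oil ([…], castor, olive, soybean or sesame). Samples were magnetically stirred for 24 h at 20°C and then checked for complete solubilization.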

A375 cell line = details: cited from earlier work
[4] = Thermogravimetric analysis; assay type: physicochemical
Summary of the method: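 Thermogravimetric analysis of a 5.0 ± 0.5 mg sample in a ceramic pan under nitrogen at 2 bars. The sample was heated from 20°C to 350°C at 10°C/min to obtain the degradation temperature.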

[5] = Saturation solubility of EAPB0503 in solvents by HPLC; assay type: physicochemical; details: for solubility: thermodynamic from solid
Summary of the method: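 Solvents, including purified water, were saturated with solid test compound and centrifuged at 5000 g for 5 min. The supernatant was quantified by HPLC on a C8 column using acetonitrile/2 mM ammonium formate pH 3 at 0.6 mL/min with a 12 min run. The column was held at 20°C and detection was by UV. Calibration used DMSO standards from 50–1000 μg/mL.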

[6] = rats, i.p.; cited from earlier work

## COc1cc([C@@H]2c3cc4c(cc3[C@@H](O[C@@H]3O[C@@H]5CO[C@@H](C)O[C@H]5[C@H](O)[C@H]3O)[C@H]3COC(=O)[C@H]23)OCO4)cc(OC)c1O [etoposide]
[1]; formulated in LNC
  Drug efficiency (encapsulation) in LNC: 56.7 ± 21.3%
  Drug loading in LNC: 6.5 ± 3.0 mg/g
[2]
  Water solubility: 0.978 mg/mL

## CNc1nc2ccccc2n2c(-c3cccc(OC)c3)cnc12 [EAPB0503, 1-[3-methoxyphenyl]-N-methylimidazo [1,2-a] quinoxalin-4-amine]
Tubulin polymerization
  Inhibition of the tubulin polymerization: potent inhibition
[3]; Labrafac WL 139
  Solubility in Labrafac WL 139: higher than 12 mg/g
[3]; Labrafac WL 1349 (semi-synthetic oil), oil or lipid, thermodynamic from solid
  solubility at 24 h: 12 mg/mL (≈ 39.4 mM)
[3]; castor, olive, soybean and sesame oils
  Concentration obtainable in vegetable oils: ≤ 1000 µg/mL
[3]; castor, olive, soybean and sesame oils, 5 mg/mL, room temperature
  Solubilization in vegetable oils: not complete
A375 cell line; A375 cell line growth
  IC50: 200 nM
A375 cell line; in vitro activity, human melanoma cell lines
  Fold increase activity compared to EAPB0203: 9
[4]
  Degradation temperature (TGA): 347 °C
[4]; onset
  Degradation temperature onset (TGA): 210 °C
[5]; Purified water
  Maximum concentration (solubility): <0.1 mg/mL
[5]; dimethyl sulfoxide, organic solvent or mixture
  solubility: 16.6 mg/mL (≈ 54.5 mM)
[5]; dimethylacetamide, organic solvent or mixture
  solubility: 24.8 mg/mL (≈ 81.5 mM)
[5]; phosphate buffered saline, aqueous buffer
  solubility: < 0.1 mg/mL
[5]; purified water, water
  solubility: < 0.1 mg/mL
[6]
  Bioavailability after intraperitoneal administration: 35%

## CC(=O)O[C@@]12CO[C@@H]1C[C@H](O)[C@@]1(C)C(=O)[C@H](O)C3=C(C)[C@@H](OC(=O)[C@H](O)[C@@H](NC(=O)OC(C)(C)C)c4ccccc4)C[C@@](O)([C@@H](OC(=O)c4ccccc4)[C@H]21)C3(C)C [docetaxel]
[1]; encapsulated in LNC
  Drug loading in LNC: 2 mg/mL

## CC(=O)O[C@H]1C(=O)[C@@]2(C)[C@H]([C@H](OC(=O)c3ccccc3)[C@]3(O)C[C@H](OC(=O)[C@H](O)[C@@H](NC(=O)c4ccccc4)c4ccccc4)C(C)=C1C3(C)C)[C@]1(OC(C)=O)CO[C@@H]1C[C@@H]2O [paclitaxel]
[1]; encapsulated in LNC
  Drug loading in LNC: 4 mg/mL
